Legend:
[1] = test system: Plasmodium berghei; assay: Antimalarial activity against Plasmodium berghei infected in Swiss Webster mouse assessed as mouse survival rate at 1 mg/kg administered once daily via oral gavage for 4 consecutive days beginning 1 hr after infection measured on day 4 post infection relative to control; format: functional
Procedure, shortened: (§1)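 Mice given an intraperitoneal injection of P. berghei-infected erythrocytes taken from a previously infected animal. Oral dosing once daily for 4 consecutive days, starting 1 h after infection. Vehicle: polyethylene glycol 300/propylene glycol/water (weight ratio 55/25/20). Percent survival recorded daily from day 4 to day 20. Chloroquine 30 mg/kg and vehicle-only groups served as controls.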

[2] = test system: Lymphocyte; assay: Genotoxicity in human lymphocytes at 0.5 to 355 ug/mL after 3 hrs in presence of rat liver S9 fraction by micronucleus assay; format: toxicity, cell-based; settings: s9, 3 h
[3] = test system: Plasmodium berghei; assay: Antimalarial activity against Plasmodium berghei infected in Swiss Webster mouse assessed as mouse survival rate at 11 mg/kg administered once daily via oral gavage for 4 consecutive days beginning 1 hr after infection measured on day 10 post infection relative to control; format: functional; procedure, shortened: as §1
[4] = AUC (0 to infinity) in Sprague-Dawley rat at 5 mg/kg, po via gavage by HPLC/MS analysis; format: ADME, organism-based; parameters: dose 5 mg/kg, route oral, time infinity; settings: in vivo
[5] = Clearance in Sprague-Dawley rat at 5 mg/kg, iv by HPLC/MS analysis; format: ADME, organism-based; settings: in vivo
Procedure, shortened: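 Female CD-1 mice, male SD rats and beagle dogs received 5 mg/kg either iv or by oral gavage. Vehicle was PEG 300/propylene glycol/water (55/25/20, pH 6). Blood was sampled and drug measured by HPLC-MS/MS.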

[6] = test system: Plasmodium falciparum; assay: Antimalarial activity against Plasmodium falciparum NF54 infected in human erythrocytes assessed as reduction in [3H]-hypoxanthine incorporation preincubated for 24 hrs followed by [3H]-hypoxanthine addition measured after 24 hrs by scintillation counting method; format: functional, cell-based
[7] = test system: Plasmodium falciparum; assay: Antimalarial activity against Plasmodium falciparum TM90C2B infected in human erythrocytes assessed as reduction in [3H]-hypoxanthine incorporation preincubated for 24 hrs followed by [3H]-hypoxanthine addition measured after 24 hrs by scintillation counting method; format: functional, cell-based
[8] = test system: Plasmodium falciparum; assay: Antimalarial activity against Plasmodium falciparum V1/S infected in human erythrocytes assessed as reduction in [3H]-hypoxanthine incorporation preincubated for 24 hrs followed by [3H]-hypoxanthine addition measured after 24 hrs by scintillation counting method; format: functional, cell-based
[9] = test system: Plasmodium falciparum; assay: Antimalarial activity against Plasmodium falciparum FCB infected in human erythrocytes assessed as reduction in [3H]-hypoxanthine incorporation preincubated for 24 hrs followed by [3H]-hypoxanthine addition measured after 24 hrs by scintillation counting method; format: functional, cell-based
[10] = test system: Plasmodium falciparum; assay: Antimalarial activity against intraerythrocytic stage of Plasmodium falciparum assessed as time required for maximal killing effect at 10 times IC50 preincubated for 24 hrs followed by [3H]-hypoxanthine addition measured after 24 hrs by scintillation counting method; format: functional
Procedure, shortened: (§2)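 In vitro P. falciparum parasite reduction ratio assay run at 10×, 30× and 100× IC50. Derived parameters: lag phase (time to maximal killing), PRR (parasites killed per life cycle) and PCT99.9% (time to clear 99.9% of the initial parasite population).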

[11] = test system: Plasmodium falciparum; assay: Antimalarial activity against intraerythrocytic stage of Plasmodium falciparum assessed as time required to clear 99.9% of initial parasite population at 100 times IC50 preincubated for 24 hrs followed by [3H]-hypoxanthine addition measured after 24 hrs by scintillation counting method; format: functional; procedure, shortened: as §2
[12] = test system: Salmonella typhimurium; assay: Genotoxicity in Salmonella typhimurium TA98 assessed as number of revertants per plate at 50 ug/plate in absence of rat liver S9 fraction by Ames test (reference value: 14 +/- 6); format: toxicity; settings: salmonella enterica subsp. enterica serovar typhimurium
[13] = test system: Salmonella typhimurium; assay: Genotoxicity in Salmonella typhimurium TA98 assessed as number of revertants per plate at 1500 ug/plate in presence of rat liver S9 fraction by Ames test (reference value: 19 +/- 8); format: toxicity; settings: salmonella enterica subsp. enterica serovar typhimurium
[14] = test system: Salmonella typhimurium; assay: Genotoxicity in Salmonella typhimurium TA100 assessed as number of revertants per plate at 150 ug/plate in absence of rat liver S9 fraction by Ames test (reference value: 154 +/- 9); format: toxicity; settings: salmonella enterica subsp. enterica serovar typhimurium
[15] = test system: Salmonella typhimurium; assay: Genotoxicity in Salmonella typhimurium TA100 assessed as number of revertants per plate at 500 ug/plate in absence of rat liver S9 fraction by Ames test (reference value: 154 +/- 9); format: toxicity; settings: salmonella enterica subsp. enterica serovar typhimurium
[16] = test system: Salmonella typhimurium; assay: Genotoxicity in Salmonella typhimurium TA100 assessed as number of revertants per plate at 5000 ug/plate in absence of rat liver S9 fraction by Ames test (reference value: 154 +/- 9); format: toxicity; settings: salmonella enterica subsp. enterica serovar typhimurium
[17] = test system: Salmonella typhimurium; assay: Genotoxicity in Salmonella typhimurium TA1535 assessed as number of revertants per plate at 15 ug/plate in absence of rat liver S9 fraction by Ames test (reference value: 10 +/- 3); format: toxicity; settings: salmonella enterica subsp. enterica serovar typhimurium
[18] = test system: Salmonella typhimurium; assay: Genotoxicity in Salmonella typhimurium TA1535 assessed as number of revertants per plate at 1500 ug/plate in absence of rat liver S9 fraction by Ames test (reference value: 10 +/- 3); format: toxicity; settings: salmonella enterica subsp. enterica serovar typhimurium
[19] = test system: Salmonella typhimurium; assay: Genotoxicity in Salmonella typhimurium TA1535 assessed as number of revertants per plate at 5000 ug/plate in absence of rat liver S9 fraction by Ames test (reference value: 10 +/- 3); format: toxicity; settings: salmonella enterica subsp. enterica serovar typhimurium
[20] = test system: Salmonella typhimurium; assay: Genotoxicity in Salmonella typhimurium TA1535 assessed as number of revertants per plate at 5 ug/plate in presence of rat liver S9 fraction by Ames test (reference value: 10); format: toxicity; settings: salmonella enterica subsp. enterica serovar typhimurium
[21] = test system: Salmonella typhimurium; assay: Genotoxicity in Salmonella typhimurium TA1535 assessed as number of revertants per plate at 150 ug/plate in presence of rat liver S9 fraction by Ames test (reference value: 10); format: toxicity; settings: salmonella enterica subsp. enterica serovar typhimurium
[22] = test system: Salmonella typhimurium; assay: Genotoxicity in Salmonella typhimurium TA1537 assessed as number of revertants per plate at 50 ug/plate in absence of rat liver S9 fraction by Ames test (reference value: 19 +/- 9); format: toxicity; settings: salmonella enterica subsp. enterica serovar typhimurium
[23] = test system: Salmonella typhimurium; assay: Genotoxicity in Salmonella typhimurium TA1537 assessed as number of revertants per plate at 15 ug/plate in presence of rat liver S9 fraction by Ames test (reference value: 11 +/- 4); format: toxicity; settings: salmonella enterica subsp. enterica serovar typhimurium
[24] = test system: Salmonella typhimurium; assay: Genotoxicity in Salmonella typhimurium TA1537 assessed as number of revertants per plate at 1500 ug/plate in presence of rat liver S9 fraction by Ames test (reference value: 11 +/- 4); format: toxicity; settings: salmonella enterica subsp. enterica serovar typhimurium
[25] = test system: Lymphocyte; assay: Genotoxicity in human lymphocytes assessed as replication index at 160 ug/mL after 3 hrs in absence of rat liver S9 fraction by micronucleus assay relative to control; format: toxicity, cell-based
Procedure, shortened: (§3)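 Human lymphocytes exposed for 3 h with or without rat liver S9, or 28 h without S9, with 1% DMSO as vehicle control. Replication index = (binucleated + 2 × multinucleated cells)/total cells. Cytotoxicity (%) = 100 − (RI treated/RI vehicle) × 100.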

[26] = test system: Lymphocyte; assay: Genotoxicity in human lymphocytes assessed as replication index at 355.15 ug/mL after 3 hrs in absence of rat liver S9 fraction by micronucleus assay relative to control; format: toxicity, cell-based; procedure, shortened: as §3
[27] = test system: Lymphocyte; assay: Genotoxicity in human lymphocytes assessed as replication index at 355.15 ug/mL after 28 hrs in absence of rat liver S9 fraction by micronucleus assay relative to control; format: toxicity, cell-based; procedure, shortened: as §3
[28] = test system: Rattus norvegicus; assay: Genotoxicity in rat assessed as micronucleated polychromatic erythrocytes in bone marrow at 500 mg/kg administered via oral gavage measured after 24 hrs post dose by micronucleus assay (reference value: 0.07 +/- 0.05%); format: toxicity, organism-based; settings: in vivo

`Cc1c(Oc2cnc(C(=O)NC(C)CO)cn2)ccc2c1B(O)OC2` (stereo not drawn) gave a survival at 1 mg/kg [1] of 100%.
For `Cc1c(Oc2cnc(C(=O)NCCO)cn2)ccc2c1B(O)OC2`, the Activity [2] was “Non-Toxic”.
In the case of `Cc1c(Oc2cnc(C(=O)N3CC(O)(C(C)C)C3)cn2)ccc2c1B(O)OC2`, the survival at 11 mg/kg [3] is reported as 20%.
Compound `Cc1c(Oc2cnc(C(=O)N3CC(C)(O)C3)cn2)ccc2c1B(O)OC2` has an AUC(0-inf) [4] of 20800 ng·h/mL, a clearance [5] of 3.88 mL/min/kg and an IC50 [6] of 36 nM. For the same compound, the IC50 [7] was 60 nM, the IC50 [8] was 63 nM and the IC50 [9] was 66 nM. The Time [10] was 0 h, the T99.9% [11] was 30 h and the Activity [12] was 14. For the same compound, the Activity [13] was 15, the Activity [14] was 148 and the Activity [15] was 155. For the same compound, the Activity [16] was 20, the Activity [17] was 13 and the Activity [18] was 7. It also gave an Activity [19] of 4, an Activity [20] of 16 and an Activity [21] of 15. It also gave an Activity [22] of 12, an Activity [23] of 9 and an Activity [24] of 8. It also gave an Activity [25] of 2%, an Activity [26] of 7% and an Activity [27] of 33%. For the same compound, the Activity [28] was 0.03%.

From ChEMBL document CHEMBL4038305, “Benzoxaborole Antimalarial Agents. Part 5. Lead Optimization of Novel Amide Pyrazinyloxy Benzoxaboroles and Identification of a Preclinical Candidate” (J Med Chem, 2017)
